TRPC6 inhibitor – inhibitors of mouse TRPC6 channel; hit rate 1.1% among 310,000; HEK293-TRPC6, membrane potential dye, ACh-evoked depolarization; hits give low values; AID 2553; B-score at 10 µM; Q61143;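 active means B-score under library mean minus 3 SD, initial fluorescence not abnormally high, positive integrated signal ratio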;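 further: B-score derived from integrated fluorescence ratio over the kinetic read; more negative B-score means stronger inhibition of depolarization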
TRPC4 inh – blocks the mouse TRPC4 cation channel; Q9QUQ5; HEK293 TRPC4beta/mu-opioid, DAMGO-evoked Fluo4 calcium flux; hits give low values; B-score at 10 µM; hit rate 0.39% among 300,000; AID 2247;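 active means B-score over 3 SD under the library average, no early fluorescence shift, positive overall ratio signal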
Target sequence (Q9QUQ5 whole entry, looked up): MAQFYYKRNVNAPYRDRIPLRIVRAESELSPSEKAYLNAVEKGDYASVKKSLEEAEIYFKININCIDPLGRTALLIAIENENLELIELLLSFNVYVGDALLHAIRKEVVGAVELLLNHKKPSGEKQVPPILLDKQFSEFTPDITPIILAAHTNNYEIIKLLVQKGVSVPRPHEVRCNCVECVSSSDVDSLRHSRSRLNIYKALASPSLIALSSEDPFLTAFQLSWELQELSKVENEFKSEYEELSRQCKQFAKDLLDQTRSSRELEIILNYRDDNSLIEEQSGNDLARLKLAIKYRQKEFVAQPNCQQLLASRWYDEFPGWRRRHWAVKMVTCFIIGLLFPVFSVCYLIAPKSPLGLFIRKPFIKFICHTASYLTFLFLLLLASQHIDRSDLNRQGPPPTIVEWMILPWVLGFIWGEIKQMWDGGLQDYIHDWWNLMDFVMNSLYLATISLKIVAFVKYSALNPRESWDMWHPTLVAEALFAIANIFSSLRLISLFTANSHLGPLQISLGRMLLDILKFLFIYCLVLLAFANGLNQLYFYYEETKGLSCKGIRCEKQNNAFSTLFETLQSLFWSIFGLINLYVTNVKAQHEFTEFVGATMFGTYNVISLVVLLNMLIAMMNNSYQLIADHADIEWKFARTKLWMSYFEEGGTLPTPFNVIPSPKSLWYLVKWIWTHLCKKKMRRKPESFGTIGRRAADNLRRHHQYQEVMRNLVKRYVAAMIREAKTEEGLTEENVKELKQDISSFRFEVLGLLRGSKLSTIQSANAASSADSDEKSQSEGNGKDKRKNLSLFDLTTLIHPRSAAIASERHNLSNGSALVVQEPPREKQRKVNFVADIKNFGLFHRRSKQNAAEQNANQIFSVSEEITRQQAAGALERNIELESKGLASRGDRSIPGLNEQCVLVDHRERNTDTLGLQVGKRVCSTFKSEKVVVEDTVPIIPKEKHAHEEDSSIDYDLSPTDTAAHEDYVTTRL
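Assay system: Stable TRPC4beta/mu-opioid receptor HEK293 cells | Reagent: DAMGO in two steps, submaximal then maximal | Compound dosing: Single concentration per test compound | Signal: Fluo4 Ca2+ flux fluorescence | Evaluation: Per-well B score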
TRPC6 activator – mouse TRPC6 channel activation. HEK293-TRPC6 membrane potential dye fluorescence; hits give high values. Q61143. B-score at 10 µM. hit rate 0.13% among 310,000. AID 2550;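 active means B-score of the integrated fluorescence ratio above library mean plus 3 SD, and starting fluorescence ratio within library mean plus 5 SD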;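 further: higher score means more depolarization so channel activation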
TRPC4 agonist – opens the mouse TRPC4 cation channel; HEK293 TRPC4beta/mu-opioid, Fluo4 calcium fluorescence; hits give high values; B-score at 10 µM; hit rate 0.49% among 310,000;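 active means B-score above 5 SD of library B-scores, and initial fluorescence ratio not above library mean plus 5 SD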;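 further: positive B-score marks a calcium rise read as TRPC4 activation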
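Incubation: 45 min room-temperature Fluo4 loading, 110 s read / System: HEK293 cells stably co-expressing mouse TRPC4beta and mu-opioid receptor / Signal: Fluo4 fluorescence, kinetic / Control set: buffer (low) and maximal DAMGO (high) / Measure: integrated baseline-normalised fluorescence ratio, converted to per-well B score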
TRPC4 potent – allosterically enhances the mouse TRPC4 cation channel; HEK293 TRPC4beta/mu-opioid, DAMGO EC20, Fluo-4 Ca2+ flux; hits give high values; AID 2227; B-score at 10 µM; hit rate 0.42% among 310,000;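 active means B-score of calcium response area above 5 SD of library B-scores, with initial fluorescence ratio within 5 SD of library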;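 further: B-score of integrated fluorescence ratio over time as area under calcium response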
* = called active by the depositor; i = inactive. Rows were chosen to be rich in hits. Some 2.3% of all compounds tested hit in one or more screens of this group.

SMILES	TRPC6 inhibitor	TRPC4 inh	TRPC6 activator	TRPC4 agonist	TRPC4 potent
COc1ccc(C(CNC(=O)C(Cc2ccccc2)NC(N)=O)N(C)C)cc1 (stereo not given)	i	i	i	112*	i
Cc1ccc(CNC(=O)CSc2nc3ccsc3c(=O)n2Cc2ccc(C(=O)O)cc2)cc1	i	i	i	i	i
Cc1cccc2c(=O)cc(C)n(CC(=O)N3CCOCC3)c12	i	i	i	i	i
Cc1ccc(C)c(OCCC(=O)OC(C)C(=O)Nc2c(C)n(C)n(-c3ccccc3)c2=O)c1 (stereo not given)	i	i	i	i	i
COc1ccc(NC(=O)Cn2c(=O)n(-c3ccc(OC)cc3OC)c(=O)c3c(C)c(C)sc32)cc1	i	i	i	i	i
CC(Oc1ccc2c3c(c(=O)oc2c1)CCC3)C(=O)NCc1ccccn1 (stereo not given)	i	i	i	i	i
COc1ccc(C2C(C#N)=C(N)N(c3sc4c(c3C#N)CCCC4)C3=C2C(=O)CC(C)(C)C3)cc1 (stereo not given)	i	-5*	i	i	i
Cc1csc(-c2cnn(-c3ccccc3)c2NC(=O)c2ccc(C(F)(F)F)cc2)n1	i	i	i	i	i
Cc1ccc(NS(=O)(=O)c2ccc(C(=O)N3CC(C)OC(C)C3)cc2)cc1 (stereo not given)	i	i	i	53*	i
CS(=O)(=O)N(CC(=O)NC1CC2CCC1C2)c1ccc(Oc2ccccc2)cc1 (stereo not given)	i	i	i	i	i
CCOC(=O)C1(CCOc2ccccc2)CCN(Cc2ccc(O)cc2)CC1	i	i	i	i	i
COc1cccc(/C=C2\SC(=S)N(NS(=O)(=O)c3ccc(C)cc3)C2=O)c1OC	i	-6*	i	i	i
O=[N+]([O-])c1ccc(SCCc2ccncc2)cc1	i	i	i	i	i
Cc1onc(-c2ccccc2)c1C(=O)NNC(=S)NC(=O)c1ccc(Br)cc1	i	i	i	250*	i
NS(=O)(=O)c1ccc(N/N=C/c2ccc(C(=O)O)cc2)c([N+](=O)[O-])c1	i	i	i	i	i
Cc1ccc(CN(C(=O)c2cc(=O)c3cc(C)cc(C)c3o2)C2CCS(=O)(=O)C2)cc1 (stereo not given)	i	i	i	i	i
CCCS(=O)(=O)N1CCC(C(=O)NCCC(C)C)CC1	i	i	i	i	i
Cc1sc2ncnc(N(C)Cc3cccs3)c2c1C	i	i	i	i	i
CCN1CCN(c2cc(N3CCN(C(=O)c4ccco4)CC3)c3c4c(onc24)-c2ccccc2C3=O)CC1	-5.9*	i	i	i	i
CN(C)c1ccc(/C=N/NC(N)=S)cc1[N+](=O)[O-]	i	i	i	i	i
O=C(C[n+]1ccc(C(=O)NCc2ccccc2)cc1)c1ccc(OC(F)F)cc1	i	i	i	i	10*
CCCCN(CC)CCNC(=S)Nc1ccc2nc(N3CCN(C)CC3)cc(C)c2c1	i	i	i	66*	i
CCC(C)(C)NC(=O)C(c1sccc1C)N(Cc1ccco1)C(=O)c1csnn1 (stereo not given)	-5.8*	i	i	i	i
CN(CC1CCCN(CCc2cccc(C(F)(F)F)c2)C1)C(=O)c1cc2ccccc2o1 (stereo not given)	i	-8*	i	i	i
Cc1onc(-c2ccccc2)c1C(=O)NC(=S)NNC(=O)c1ccccc1O	i	i	i	247*	i
SMILES	TRPC6 inhibitor	TRPC4 inh	TRPC6 activator	TRPC4 agonist	TRPC4 potent
N#CC1=C(N)C2=CCCC[C@H]2[C@H](c2cccc(F)c2)C1(C#N)C#N	i	i	i	i	34*
c1ccc(CCNc2ccnc3cc4ccccc4cc23)cc1	i	i	i	i	i
COc1ccc(CC(=O)N2CCc3cc(OC)c(OC)cc3C2O)cc1OC (stereo not given)	i	i	i	i	i
Fc1ccc(Nc2ncnc3sc4c(c23)CCC4)cc1F	i	i	i	i	i
COc1ccc(N2CCN(Cc3nc4ccccc4n3C)CC2)cc1	i	i	i	124*	i
Clc1ccc(CN2C3=NCCCN3c3ccccc32)cc1	i	i	i	i	i
Cc1ccc(C)c(CN2CCC(CNC(=O)Nc3ccc(Cl)cc3)CC2)c1	i	i	i	i	14*
Cc1ccc(C(C)C)cc1OCCCCN1CCCC1	i	i	i	i	26*
COCc1ccc(CN2CCCC(CO)(Cc3ccccc3C)C2)o1 (stereo not given)	i	i	i	i	i
CC(C)c1ccc(NC(=S)N(C)CCc2ccccn2)cc1	i	i	i	107*	i
N=c1c2c3c(sc2ncn1N)CCC3	i	i	i	i	i
Nc1nonc1OCCN1CCN(c2ccc([N+](=O)[O-])c3cccnc23)CC1	i	i	i	93*	23*
O=C(OC(C(=O)NCC1CCCO1)c1ccc(F)cc1)c1cccs1 (stereo not given)	i	i	i	47*	i
CC1CC(C)CN(CCCOc2ccccc2[N+](=O)[O-])C1 (stereo not given)	i	i	i	48*	i
COc1ccc(C(=O)C(c2ccccc2)N2CCOCC2)cc1 (stereo not given)	i	i	i	i	i
Cn1c(N2CCN(C(=O)Nc3ccc(C(F)(F)F)cc3)CC2)nc2ccccc21	i	i	i	94*	i
Cc1ccc(C(=O)NCc2ccccn2)cc1Cl	i	i	i	i	10*
Cc1cccc(-n2ncc3c(N4CCC5(CC4)OCCO5)ncnc32)c1	i	i	i	i	i
O=C(NCc1ccccc1)C1=C[C@H](c2ccc3c(c2)OCO3)C[C@H](OCc2ccc(CO)cc2)O1	i	-6*	i	211*	i
O=C(NCc1ccccc1)C1=C[C@H](c2ccc(C(F)(F)F)cc2)C[C@H](OCc2ccc(CO)cc2)O1	i	i	i	i	19*
COc1ccccc1-c1ccc(/C=C2/C=C(C)OC2=O)o1	i	i	i	i	i
CNCc1ccccc1Sc1ccc(OC)cc1	i	i	i	i	i
COc1cc(OC)c(OC)cc1CCC(C)NCCC(c1ccccc1)c1ccccc1 (stereo not given)	i	i	i	87*	i
COc1ccc2ccccc2c1CNC(C)c1ccccc1 (stereo not given)	i	i	i	i	i

Screens (PubChem)
